From ChEMBL document CHEMBL4680121, “Development of (4-methoxyphenyl)-1H-tetrazol-5-amine regioisomers as a new class of selective antitubercular agents” (Eur J Med Chem, 2020)

Legend:
Proteus vulgaris = assay: Antibacterial activity against Proteus vulgaris NCTC 4635 assessed as bacterial growth inhibition measured after 18 hrs by two-fold serial microdilution method; assay type: functional
Method in brief: (§1)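 Two-fold serial broth microdilution in MH II medium following modified CLSI procedures. Compounds were dissolved in DMSO and diluted in medium to at most 1% solvent, tested from 0.03125 to 512 μg/ml. Final inoculum 10^6 CFU/ml. MIC was taken as the lowest concentration with no visible growth after 18 h at 35 °C.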

Mycobacterium kansasii = assay: Antibacterial activity against Mycobacterium kansasii assessed as inhibition of microbial growth incubated for 1 week by MABA method; assay type: functional; details: 168 h, time 1 weeks
Method in brief: (§2)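 Microplate Alamar Blue assay using two-fold serial microdilution in Middlebrook 7H9 broth with 10% OADC, compounds 0.125–512 µg/ml from DMSO stocks. Inoculum came from fresh LJ culture, was adjusted to McFarland 1 and diluted 1:20. Plates were incubated 1 week at 37 °C, Alamar blue was added and plates were re-incubated 24 h. MIC was the lowest concentration preventing the blue-to-pink change. Each plate carried growth and sterile controls.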

HaCaT [1] = assay: Cytotoxicity against human HaCaT cells assessed as reduction in cell viability measured after 72 hrs by MTT assay; assay type: cell-based
Method in brief: (§3)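 MTT viability assay on cells grown in DMEM with 10% heat-inactivated FBS, penicillin/streptomycin and 20 mM HEPES at 37 °C/5% CO2. Cells were seeded at 1×10^4 per well and allowed to adhere for 24 h, then the medium was refreshed. Compounds were added at 20–140 μM for 72 h at 37 °C, followed by MTT (0.5 mg/mL in serum-free medium) for 4 h. Untreated cells served as control. IC50 is the concentration giving 50% growth inhibition versus control.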

[2] = system: Mycolicibacterium fortuitum; assay: Antibacterial activity against Mycobacterium fortuitum assessed as inhibition of microbial growth incubated for 1 week by MABA method; assay type: functional; details: 168 h, time 1 weeks; method in brief: as §2
[3] = system: Mycobacterium intracellulare; assay: Antimycobacterial activity against Mycobacterium intracellulare assessed as inhibition of microbial growth incubated for 1 week by MABA method; assay type: functional; details: 168 h, time 1 weeks; method in brief: as §2
Escherichia coli = assay: Antibacterial activity against Escherichia coli ATCC 25922 assessed as bacterial growth inhibition measured after 18 hrs by two-fold serial microdilution method; assay type: functional; method in brief: as §1
Staphylococcus aureus [4] = assay: Antibacterial activity against Staphylococcus aureus NCTC 4163 assessed as bacterial growth inhibition measured after 18 hrs by two-fold serial microdilution method; assay type: functional; method in brief: as §1
Staphylococcus aureus [5] = assay: Antibacterial activity against Staphylococcus aureus ATCC 6538 assessed as bacterial growth inhibition measured after 18 hrs by two-fold serial microdilution method; assay type: functional; method in brief: as §1
[6] = system: Mycobacterium tuberculosis; assay: Antitubercular activity against Mycobacterium tuberculosis Spec.192 assessed as inhibition of microbial growth incubated for 1 week by MABA method; assay type: functional; details: Mycobacterium tuberculosis, 192, 168 h; time 1 weeks
Method in brief: (§4)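 Microplate Alamar Blue assay in Middlebrook 7H9 broth with 10% OADC. Inoculum from fresh LJ culture was adjusted to McFarland 1 and diluted 1:20. DMSO stocks were two-fold serially diluted to final 0.125–512 µg/ml, with growth and sterile controls. Plates ran 1 week at 37 °C, then Alamar blue was added for 24 h. MIC is the lowest concentration preventing the blue-to-pink change.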

[7] = system: Staphylococcus epidermidis; assay: Antibacterial activity against Staphylococcus epidermidis ATCC 35984/RP62A assessed as bacterial growth inhibition measured after 18 hrs by two-fold serial microdilution method; assay type: functional; method in brief: as §1
[8] = system: Mycobacterium scrofulaceum; assay: Antibacterial activity against Mycobacterium scrofulaceum assessed as inhibition of microbial growth incubated for 1 week by MABA method; assay type: functional; details: 168 h, time 1 weeks; method in brief: as §2
Klebsiella pneumoniae = assay: Antibacterial activity against Klebsiella pneumoniae ATCC 10031 assessed as bacterial growth inhibition measured after 18 hrs by two-fold serial microdilution method; assay type: functional; method in brief: as §1
Pseudomonas aeruginosa [9] = assay: Antibacterial activity against Pseudomonas aeruginosa PAO1 assessed as bacterial growth inhibition measured after 18 hrs by two-fold serial microdilution method; assay type: functional; method in brief: as §1
HaCaT [10] = assay: Cytotoxicity against human HaCaT cells assessed as reduction in cell viability at 100 uM measured after 72 hrs by MTT assay; assay type: cell-based; method in brief: as §3
Pseudomonas aeruginosa [11] = assay: Antibacterial activity against Pseudomonas aeruginosa NCTC 6749 assessed as bacterial growth inhibition measured after 18 hrs by two-fold serial microdilution method; assay type: functional; method in brief: as §1
[12] = system: Mycobacterium scrofulaceum; assay: Potency index, ratio of isoniazid MIC to test compound MIC for antibacterial activity against Mycobacterium scrofulaceum assessed as inhibition of microbial growth incubated for 1 week by MABA method; assay type: functional; details: time 1 weeks
[13] = system: Mycobacterium tuberculosis; assay: Antitubercular activity against Mycobacterium tuberculosis H37Rv ATCC 25618 assessed as inhibition of microbial growth incubated for 1 week by MABA method; assay type: functional; details: H37Rv ATCC 25618, 168 h, time 1 weeks; method in brief: as §4
V79 [14] = assay: Cytotoxicity against Chinese Hamster V79 cells assessed as reduction in cell viability measured after 72 hrs by MTT assay; assay type: cell-based; details: Cricetulus griseus, V79, 72 h; method in brief: as §3
[15] = system: Staphylococcus epidermidis; assay: Antibacterial activity against Staphylococcus epidermidis ATCC 12228 assessed as bacterial growth inhibition measured after 18 hrs by two-fold serial microdilution method; assay type: functional; method in brief: as §1
Mycobacterium xenopi = assay: Antibacterial activity against Mycobacterium xenopi assessed as inhibition of microbial growth incubated for 1 week by MABA method; assay type: functional; details: 168 h, time 1 weeks; method in brief: as §2
V79 [16] = assay: Cytotoxicity against Chinese Hamster V79 cells assessed as reduction in cell viability at 100 uM measured after 72 hrs by MTT assay; assay type: cell-based, Cricetulus griseus; details: v79, 72 h; method in brief: as §3
Mycobacterium avium = assay: Antimycobacterial activity against Mycobacterium avium assessed as inhibition of microbial growth incubated for 1 week by MABA method; assay type: functional; details: 168 h, time 1 weeks; method in brief: as §4
[17] = system: Staphylococcus epidermidis; assay: Antibacterial activity against Staphylococcus epidermidis ATCC 1457 assessed as bacterial growth inhibition measured after 18 hrs by two-fold serial microdilution method; assay type: functional; method in brief: as §1

## COc1ccc(Nc2nnnn2-c2cccc(F)c2)cc1
Proteus vulgaris
  MIC: > 256 µg/mL
Mycobacterium kansasii
  MIC: 256 µg/mL
HaCaT [1]
  IC50: 101 µM
[2]
  MIC: 256 µg/mL
[3]
  MIC: 64 µg/mL
Escherichia coli
  MIC: > 256 µg/mL
Staphylococcus aureus [4]
  MIC: > 256 µg/mL
Staphylococcus aureus [5]
  MIC: > 256 µg/mL
[6]
  MIC: 16 µg/mL
[7]
  MIC: > 256 µg/mL
[8]
  MIC: 16 µg/mL
Klebsiella pneumoniae
  MIC: > 256 µg/mL
Pseudomonas aeruginosa [9]
  MIC: > 256 µg/mL
HaCaT [10]
  Activity: Non-Toxic
Pseudomonas aeruginosa [11]
  MIC: > 256 µg/mL
[12]
  Ratio: 4
[13]
  MIC: 16 µg/mL
V79 [14]
  IC50: 123 µM
[15]
  MIC: > 256 µg/mL
Mycobacterium xenopi
  MIC: 128 µg/mL
V79 [16]
  Activity: Non-Toxic
Mycobacterium avium
  MIC: 128 µg/mL
[17]
  MIC: > 256 µg/mL
